# Laboratory results as given in ChEMBL document CHEMBL5584273, “Investigation of Isobactin Analogues of Teixobactin” (ACS Med Chem Lett, 2024).
# Bridge positions count the residues as written; N and C are the ends. Square brackets hold non-standard residues; d marks the D form. Side chains are listed from the residue outwards. Peptide text beside a SMILES is read from it. I, II: the chains in the order shown. * marks the point of attachment. Ser(O-(NMe-dPhe-Ile)) = CC[C@H](C)[C@H](NC(=O)[C@@H](Cc1ccccc1)NC)C(=O)OC[C@H](N)C(=O)*; d(aIle) = CC[C@H](C)[C@@H](N)C(=O)O; dNMeF = CN[C@H](Cc1ccccc1)C(=O)O; Chg = N[C@H](C(=O)O)C1CCCCC1
# Legend:
# Enterococcus faecalis = experiment: Antibiotic activity against vancomycin-resistant Enterococcus faecalis ATCC 51299 assessed as inhibition of bacterial growth incubated for 16 hrs in presence of 0.002% polysorbate 80; format: functional
# [1] = Solubility in PBS buffer at pH 7.4 at 0.5 mg/ml by HPLC analysis; format: physicochemical
# HeLa = experiment: Cytotoxicity against human HeLa cells at 50 uM by promega cytotox-glo assay; format: toxicity, cell-based
# In short: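 HeLa cells were exposed to compound at concentrations up to 50 μM. Cytotoxicity was read with the Cytotox-Glo luminescent assay.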
# Erythrocyte = experiment: Hemolytic activity in human Red blood cell at 25 microg/ml in absence of polysorbate 80; format: toxicity, cell-based; settings: dose 25 µg/ml
# In short: (§1)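 Human red blood cells were tested with and without 0.002% polysorbate 80. Triton X-100 served as the 100% lysis control and water (vehicle) as the 0% lysis control. 1.25 μM melittin was an added positive control.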
# [2] = Hemolytic activity in human Red blood cell assessed as hemolysis at 100 microg/ml in presence of 0.002% polysorbate 80 relative to control; format: toxicity, cell-based, Erythrocyte; settings: red blood cells (erythrocytes), at 100 µg/mL, read-out: Activity; in short: as §1
# Staphylococcus aureus [3] = experiment: Antibiotic activity against methicillin-sensitive Staphylococcus aureus ATCC 29213 assessed as inhibition of bacterial growth incubated for 16 hrs in presence of 0.002% polysorbate 80; format: functional
# In short: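 Overnight culture from glycerol stock in Mueller-Hinton broth at 37 °C with shaking; all media contain 0.002% polysorbate 80. DMSO stock (1 mg/mL) diluted in medium; 2-fold series, final 8–0.0078 μg/mL; inoculum ~5 × 10^5 CFU/mL (OD600-normalised).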
# Staphylococcus aureus [4] = experiment: Antibiotic activity against methicillin-resistant Staphylococcus aureus ATCC 700698 assessed as inhibition of bacterial growth incubated for 16 hrs in presence of 0.002% polysorbate 80; format: functional
# In short: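 Overnight culture from glycerol stock in brain heart infusion broth at 37 °C with shaking; all media contain 0.002% polysorbate 80. DMSO stock (1 mg/mL) diluted in medium; 2-fold series, final 8–0.0078 μg/mL; inoculum ~5 × 10^5 CFU/mL (OD600-normalised).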
# Bacillus subtilis = experiment: Antibiotic activity against Bacillus subtilis ATCC 6051 assessed as inhibition of bacterial growth incubated for 16 hrs in presence of 0.002% polysorbate 80; format: functional
# In short: (§2)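 Broth microdilution in media containing 0.002% polysorbate 80. Overnight cultures were grown at 37 °C with shaking in Mueller-Hinton broth. Inoculum was set from background-corrected OD600 to about 5 × 10^5 CFU/mL final. 2-fold dilutions gave final 8 to 0.0078 μg/mL from a DMSO stock. Plates were incubated 16 h at 37 °C and OD600 was read. MIC is the lowest concentration with no growth. Run in quadruplicate technical replicates.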
# [5] = tested on: Staphylococcus epidermidis; experiment: Antibiotic activity against Staphylococcus epidermidis ATCC 14990 assessed as inhibition of bacterial growth incubated for 16 hrs in presence of 0.002% polysorbate 80; format: functional
# In short: as §2, with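 “final.” for “final. 2-fold dilutions gave final 8 to 0.0078 μg/mL from a DMSO stock.”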
# Escherichia coli = experiment: Antibiotic activity against Escherichia coli ATCC 10798 assessed as inhibition of bacterial growth incubated for 16 hrs in presence of 0.002% polysorbate 80; format: functional; in short: as §2
Structure (SMILES),MIC (Enterococcus faecalis) [µg/mL],solubility [1],Activity (HeLa),Activity (Erythrocyte),hemolysis at 100 microg/ml [2] [%],MIC (Staphylococcus aureus [3]) [µg/mL],MIC (Staphylococcus aureus [4]) [µg/mL],MIC (Bacillus subtilis) [µg/mL],MIC [5] [µg/mL],MIC (Escherichia coli) [µg/mL]
CC[C@H](C)[C@H](NC(=O)[C@H](NC(=O)[C@@H](CCCNC(=N)N)NC(=O)[C@@H](N)COC(=O)[C@@H](NC(=O)[C@@H](Cc1ccccc1)NC)[C@@H](C)CC)[C@@H](C)CC)C(=O)N[C@@H](CO)C(=O)N[C@H]1C(=O)N[C@@H](C)C(=O)N[C@@H](C2CCCCC2)C(=O)N[C@@H]([C@@H](C)CC)C(=O)O[C@H]1C (H-S([Ile-dNMeF])[dR][d(aIle)]IS[dT]A[Chg]I; ester 6-C),1,Insoluble,Toxic,Non-Toxic,0,,,,,
"CC[C@H](C)[C@H](NC(=O)[C@@H](Cc1ccccc1)NC)C(=O)N[C@@H](CO)C(=O)N[C@H](CCCNC(=N)N)C(=O)N[C@@H](C(=O)N[C@H](C(=O)OC[C@H](N)C(=O)N[C@H]1C(=O)N[C@@H](C)C(=O)N[C@@H](C2CCCCC2)C(=O)N[C@@H]([C@@H](C)CC)C(=O)O[C@H]1C)[C@@H](C)CC)[C@@H](C)CC (I: H-[dNMeF]IS[dR][d(aIle)]I / II: H-S[dT]A[Chg]I; ester I:C-II:1, II:2-II:C)",,Insoluble,Toxic,Non-Toxic,0,1,1,,,
CC[C@H](C)[C@H](NC(=O)[C@@H](Cc1ccccc1)NC)C(=O)N[C@@H](CO)C(=O)N[C@H](CCC(N)=O)C(=O)N[C@@H](C(=O)N[C@H](C(=O)OC[C@H](N)C(=O)N[C@H]1C(=O)N[C@@H](C)C(=O)N[C@@H](C[C@H]2CNC(=N)N2)C(=O)N[C@@H]([C@@H](C)CC)C(=O)O[C@H]1C)[C@@H](C)CC)[C@@H](C)CC,0.5,,,,,0.5,0.5,0.062,0.25,> 8
CC[C@H](C)[C@H](NC(=O)[C@@H](Cc1ccccc1)NC)C(=O)N[C@@H](CO)C(=O)N[C@H](CCCNC(=N)N)C(=O)N[C@@H](C(=O)N[C@H](C(=O)N[C@@H](CO)C(=O)N[C@H]1C(=O)N[C@@H](C)C(=O)N[C@@H](CC(C)C)C(=O)N[C@@H]([C@@H](C)CC)C(=O)O[C@H]1C)[C@@H](C)CC)[C@@H](C)CC,,,,,,0.25,,,,
"CC[C@H](C)[C@H](NC(=O)[C@@H](Cc1ccccc1)NC)C(=O)N[C@@H](CO)C(=O)N[C@H](CCCNC(=N)N)C(=O)N[C@@H](C(=O)N[C@H](C(=O)OC[C@H](N)C(=O)N[C@H]1C(=O)N[C@@H](C)C(=O)N[C@@H](CC(C)C)C(=O)N[C@@H]([C@@H](C)CC)C(=O)O[C@H]1C)[C@@H](C)CC)[C@@H](C)CC (I: H-[dNMeF]IS[dR][d(aIle)]I / II: H-S[dT]ALI; ester I:C-II:1, II:2-II:C)",1,,,,,0.125,,,0.016,
CN[C@H](CC(C)C)C(=O)N[C@H]1C(=O)N[C@@H](CC(N)=O)C(=O)N[C@H]2C(=O)N[C@H]3C(=O)N[C@H](C(=O)N[C@H](C(=O)O)c4cc(O)cc(O)c4-c4cc3ccc4O)[C@H](O)c3ccc(c(Cl)c3)Oc3cc2cc(c3O[C@@H]2O[C@H](CO)[C@@H](O)[C@H](O)[C@H]2O[C@H]2C[C@](C)(N)[C@H](O)[C@H](C)O2)Oc2ccc(cc2Cl)[C@H]1O [VANCOMYCIN],> 8,,,,,,,0.5,,
CC[C@H](C)[C@H](NC(=O)[C@@H](Cc1ccccc1)NC)C(=O)OC[C@H](N)C(=O)N[C@H](CCCNC(=N)N)C(=O)N[C@@H](C(=O)N[C@H](C(=O)OC[C@H](N)C(=O)N[C@H]1C(=O)N[C@@H](C)C(=O)N[C@@H](CC(C)C)C(=O)N[C@@H]([C@@H](C)CC)C(=O)O[C@H]1C)[C@@H](C)CC)[C@@H](C)CC (H-S([Ile-d(aIle)-dR-Ser(O-(NMe-dPhe-Ile))])[dT]ALI; ester 2-C),,,,,,,1,0.016,,
CC[C@H](C)[C@H](NC(=O)[C@@H](Cc1ccccc1)NC)C(=O)N[C@@H](CO)C(=O)N[C@H](CCCNC(=N)N)C(=O)N[C@@H](C(=O)N[C@H](C(=O)N[C@@H](CO)C(=O)N[C@H]1C(=O)N[C@@H](C)C(=O)N[C@@H](C2CCCCC2)C(=O)N[C@@H]([C@@H](C)CC)C(=O)O[C@H]1C)[C@@H](C)CC)[C@@H](C)CC,,Insoluble,Toxic,,,,,,0.125,
CC[C@H](C)[C@H](NC(=O)[C@H](NC(=O)[C@@H](CCCNC(=N)N)NC(=O)[C@@H](N)COC(=O)[C@@H](NC(=O)[C@@H](Cc1ccccc1)NC)[C@@H](C)CC)[C@@H](C)CC)C(=O)N[C@@H](CO)C(=O)N[C@H]1C(=O)N[C@@H](C)C(=O)N[C@@H](CC(C)C)C(=O)N[C@@H]([C@@H](C)CC)C(=O)O[C@H]1C (H-S([Ile-dNMeF])[dR][d(aIle)]IS[dT]ALI; ester 6-C),,,,,,,0.5,0.008,0.031,
CC[C@H](C)[C@H](NC(=O)[C@@H](Cc1ccccc1)NC)C(=O)OC[C@H](N)C(=O)N[C@H](CCCNC(=N)N)C(=O)N[C@@H](C(=O)N[C@H](C(=O)OC[C@H](N)C(=O)N[C@H]1C(=O)N[C@@H](C)C(=O)N[C@@H](C2CCCCC2)C(=O)N[C@@H]([C@@H](C)CC)C(=O)O[C@H]1C)[C@@H](C)CC)[C@@H](C)CC (H-S([Ile-d(aIle)-dR-Ser(O-(NMe-dPhe-Ile))])[dT]A[Chg]I; ester 2-C),1,Insoluble,Toxic,Non-Toxic,0,,1,0.125,,
